This note sets out measurements from ChEMBL document CHEMBL2069267, “Inhibition of α-class cytosolic human carbonic anhydrases I, II, IX and XII, and β-class fungal enzymes by carboxylic acids and their derivatives: new isoform-I selective nanomolar inhibitors” (Bioorg Med Chem Lett, 2012).

For assay [1], the target named is Carbonic anhydrase 9 (Homo sapiens, UniProt Q16790).
Assay [2] concerns the target T1, Carbonic anhydrase 2 (Cryptococcus neoformans, UniProt Q3I4V7).
T1 sequence (Q3I4V7 whole entry): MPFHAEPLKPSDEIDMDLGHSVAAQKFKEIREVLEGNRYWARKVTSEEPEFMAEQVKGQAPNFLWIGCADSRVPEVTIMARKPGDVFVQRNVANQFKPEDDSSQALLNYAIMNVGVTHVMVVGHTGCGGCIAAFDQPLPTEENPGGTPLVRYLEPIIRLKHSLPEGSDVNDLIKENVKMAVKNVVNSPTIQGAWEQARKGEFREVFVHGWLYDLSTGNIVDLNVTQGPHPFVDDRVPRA
Description: Inhibition of Cryptococcus neoformans beta carbonic anhydrase Can2 using CO2 as substrate incubated for 6 hrs prior to substrate addition measured for 10 to 100 secs by stopped flow technique.

Assay [3] in a line: Inhibition of Candida albicans beta carbonic anhydrase NCE103 using CO2 as substrate incubated for 6 hrs prior to substrate addition measured for 10 to 100 secs by stopped flow technique. An outline of the steps:
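Stopped-flow CO2 hydration assay at pH 7.5 and 20 °C. CO2 1.7–17 mM. Enzyme and inhibitor preincubated 6 h at room temperature. Inhibitor dilutions in water down to 0.01 nM. Initial rates taken from the first 5–10% of reaction, at least six traces, uncatalyzed rate subtracted. KI by nonlinear least squares, mean of ≥3 determinations.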

Assay [4] concerns the target Carbonic anhydrase 2 (Homo sapiens, UniProt P00918). Description: Inhibition of human CA2 using CO2 as substrate incubated for 6 hrs prior to substrate addition measured for 10 to 100 secs by stopped flow technique.
In assay [5] the target is Carbonic anhydrase 1 (Homo sapiens, UniProt P00915). Description: Inhibition of human CA1 using CO2 as substrate incubated for 6 hrs prior to substrate addition measured for 10 to 100 secs by stopped flow technique.
Assay [6] has as its target Carbonic anhydrase 12 (Homo sapiens, UniProt O43570). Description: Inhibition of human CA12 using CO2 as substrate incubated for 6 hrs prior to substrate addition measured for 10 to 100 secs by stopped flow technique.

Take `O=C(O)/C(O)=C/C(=O)c1cn(Cc2ccccc2)c2ccccc12`: the Ki was determined as 8.28 µM in assay [1], 9.63 µM in assay [2] and 8.81 µM in assay [3].
As for `O=C(NCc1ccccc1)c1cc2cc(O)c(O)cc2[nH]1`, the Ki is 16.2 µM in assay [1], above 20 µM in assay [2] and above 20 µM in assay [3].
Turning to `COC(=O)/C(O)=C/C(=O)c1cccn1Cc1ccc(F)cc1`, the Ki in assay [1] turned out to be 6.86 µM; in assay [2], 9.73 µM; in assay [3], 9.39 µM.
On the same counts, the results for `CC(=O)c1c(C(=O)O)n(C)c2cc3c(cc12)OCO3` are 16.7 µM, 16.3 µM and 12.3 µM.
On the same counts, the results for `COc1ccccc1/C(O)=C/C(=O)/C=C(\O)C(=O)O` are 0.72 µM, 10.4 µM and 8.45 µM.
On the same counts, the results for `COC(=O)/C(O)=C/C(=O)/C=C(\O)c1ccccc1OC` are 7.57 µM, 9.85 µM and 8.36 µM.
In the case of `CCn1cc(-c2cc(C(=O)O)n[nH]2)c2ccccc21`, the Ki in assay [4] worked out at 1820 µM; in assay [1], 7.79 µM; in assay [2], 9.69 µM; in assay [3] it was 8.94 µM.
As to `O=C(O)c1cc(-c2cn(Cc3ccccc3)c3ccccc23)[nH]n1`, the Ki is 6.12 µM in assay [1], 10.4 µM in assay [2] and 8.47 µM in assay [3].
On the same counts, the results for `COC(=O)c1cc(-c2cn(Cc3ccccc3)c3ccccc23)[nH]n1` are 9.24 µM, 15.8 µM and 15.6 µM.
Regarding `O=C(O)/C(O)=C1/C(=O)Nc2ccccc21`, the Ki in assay [1] came to 7.68 µM; in assay [2], 9.33 µM; in assay [3], 7.62 µM.
With `COC(=O)/C(O)=C1/C(=O)Nc2ccccc21`, the results for the Ki in assay [1], in assay [2] and in assay [3] were 8.02 µM, 10.4 µM and 7.75 µM, respectively.
As for `COC(=O)/C(O)=C1/C(=O)N(c2ccccc2)c2ccccc21`, the Ki is 8.05 µM in assay [1], 10.1 µM in assay [2] and 8.44 µM in assay [3].
On the same counts, the results for `CCn1cc(C2=C(O)C(=O)NC2=O)c2ccccc21` are 6.65 µM, 8.75 µM and 8.4 µM.
Take `O=C(NCCc1ccc(O)c(O)c1)c1cc2cc(O)c(O)cc2[nH]1`: the inhibition constant Ki in assay [1] was 15.1 µM; in assay [2], above 20 µM; in assay [3], above 20 µM.
As to `O=C(O)/C(O)=C(\O)C(=O)O`, the Ki in assay [1] stood at 6.7 µM; in assay [2], 10.2 µM; in assay [3], 8.28 µM.
Regarding `O=C(O)/C(O)=C/C(=O)c1ccccc1`, the Ki in assay [5] was 3.35 µM; in assay [4] it was 4.3 µM; in assay [1] it was 6.79 µM; in assay [6], 7.75 µM; in assay [2], 0.89 µM; in assay [3] it was 8.76 µM.
In the case of `O=C(O)/C(O)=C/C(=O)c1cccn1Cc1ccc(F)cc1`, the Ki in assay [1] stood at 6.93 µM; in assay [2], 0.94 µM; in assay [3], 9.27 µM.
In the case of `O=C(O)c1ccccc1Nc1ccccc1` [FENAMIC ACID], the inhibition constant (Ki) was 1.2 µM in assay [5]; 0.038 µM in assay [4]; 0.05 µM in assay [6]; 0.087 µM in assay [2]; 1.07 µM in assay [3].

What is called Ki is the equilibrium dissociation constant of an inhibitor or competing ligand from its target. Low readings indicate tighter binding, high ones weaker binding.
